The structures appear in SMILES notation. The source made the active and inactive calls. The calls are words filed in the database; no cut-off is given here.

Data set [1] deals with T1, Urea transporter 2 (Rattus norvegicus, UniProt Q62668).
T1 sequence (Q62668 whole entry): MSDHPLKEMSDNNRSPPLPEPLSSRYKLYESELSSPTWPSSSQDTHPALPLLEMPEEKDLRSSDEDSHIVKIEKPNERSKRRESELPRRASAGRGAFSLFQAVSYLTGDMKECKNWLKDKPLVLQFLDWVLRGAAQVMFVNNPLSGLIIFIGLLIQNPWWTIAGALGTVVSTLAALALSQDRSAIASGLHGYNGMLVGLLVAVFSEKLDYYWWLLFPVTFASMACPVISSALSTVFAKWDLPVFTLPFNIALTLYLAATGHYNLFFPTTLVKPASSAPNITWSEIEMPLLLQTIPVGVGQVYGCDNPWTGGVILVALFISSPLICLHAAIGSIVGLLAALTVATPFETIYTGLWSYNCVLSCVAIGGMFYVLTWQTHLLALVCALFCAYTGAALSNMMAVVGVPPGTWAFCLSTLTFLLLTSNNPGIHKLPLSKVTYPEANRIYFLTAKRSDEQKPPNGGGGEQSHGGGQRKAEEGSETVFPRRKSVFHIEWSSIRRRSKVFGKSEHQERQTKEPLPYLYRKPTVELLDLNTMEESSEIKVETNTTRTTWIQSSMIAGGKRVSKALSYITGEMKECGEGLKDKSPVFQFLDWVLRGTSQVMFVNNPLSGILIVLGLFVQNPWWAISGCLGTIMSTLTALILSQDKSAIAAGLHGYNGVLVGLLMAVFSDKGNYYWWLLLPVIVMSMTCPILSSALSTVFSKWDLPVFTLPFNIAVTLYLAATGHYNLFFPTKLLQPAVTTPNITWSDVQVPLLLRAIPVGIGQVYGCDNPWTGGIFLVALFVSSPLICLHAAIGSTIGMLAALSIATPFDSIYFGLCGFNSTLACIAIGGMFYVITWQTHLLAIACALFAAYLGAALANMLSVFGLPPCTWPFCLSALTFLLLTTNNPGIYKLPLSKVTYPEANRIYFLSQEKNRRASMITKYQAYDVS
The experiment in a line: Inhibition of rat UT-A1 expressed in MDCK cells incubated for 15 mins by fluorescence plate reader assay. Format: cell-based.

A short description of data set [2]: Metabolic stability in Sprague-Dawley rat liver microsomes assessed as compound remaining at 5 uM preincubated for 5 mins followed by NADPH addition and measured at 15 mins by LC/MS analysis. Type of data set: ADME, Microsome. The settings on record: time 20 min, read-out: Stabilty. The procedure, abridged: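 Compound at 5 µM preincubated 5 min at 37 °C with male Sprague-Dawley rat liver microsomes (1 mg protein/mL) in 0.1 M PBS pH 7.4. 1 mM NADPH then added, incubation continued at 37 °C for set times, then chilled and EtOAc-extracted. Parent compound measured by LC/MS as peak area/internal standard ratio; mean ± SEM, n = 3.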
Background: Microsomes from liver hold many membrane-bound enzymes, among them those of drug oxidation.

The target in data set [3] is T2, Urea transporter 1 (Rattus norvegicus, UniProt P97689).
T2 sequence (P97689 whole entry): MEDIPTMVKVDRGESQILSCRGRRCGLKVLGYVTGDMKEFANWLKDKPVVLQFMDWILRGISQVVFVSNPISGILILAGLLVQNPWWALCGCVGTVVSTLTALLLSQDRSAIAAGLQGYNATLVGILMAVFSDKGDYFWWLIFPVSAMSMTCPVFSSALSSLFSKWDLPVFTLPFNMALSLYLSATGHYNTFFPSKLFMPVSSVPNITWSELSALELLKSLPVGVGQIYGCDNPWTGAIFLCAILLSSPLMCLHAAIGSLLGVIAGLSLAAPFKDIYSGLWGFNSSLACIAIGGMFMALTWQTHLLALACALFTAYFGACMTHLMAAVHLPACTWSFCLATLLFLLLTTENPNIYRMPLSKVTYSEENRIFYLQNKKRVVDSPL
As to the kind of experiment: Inhibition of rat UT-B incubated for 15 mins. The procedure, abridged: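 Rat whole blood diluted to ~1.5% hematocrit in PBS with 1.25 M acetamide and 5 mM glucose; compound incubated 15 min, then cells mixed into isomolar buffer; lysis read by absorbance at 710 nm. Isomolar buffer as non-lysed and 0.7 mM phloretin as lysed control; % lysis computed from these; mean ± SEM, n = 3.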

The test system of data set [4] is MDCK. As to the kind of experiment: Cytotoxicity against dog MDCK cells at 10 uM after 24 hrs by alamar blue assay. Type of data set: cell-based, Canis lupus familiaris. The essentials:
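MDCK cells stably co-expressing rat UT-A1, YFP-H148Q/V163S and human AQP1 grown 24 h at 37 °C, then exposed to compound at 10 µM for 24 h; viability read by AlamarBlue; mean ± SEM, n = 3.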
(In general: Resazurin is reduced to fluorescent resorufin, in cell work by metabolically active cells.)

Data set [5] has as its target T3, Urea transporter 2 (Rattus norvegicus) (UniProt Q62668).
T3 sequence (whole entry): T1 sequence (Q62668 whole entry)
The experiment in a line: Inhibition of rat UT-A1 expressed in MDCK cells at 0.5 uM by fluorescence plate reader assay. Type of data set: cell-based. The note with it: time 100-500 sec. The procedure, abridged: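 MDCK cells stably expressing rat UT-A1, human AQP1 and YFP volume sensor; compound at 0.5 µM added at different times before assay; urea transport followed by YFP fluorescence on a plate reader; DMSO as 0% and phloretin as 100% inhibition.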

For data set [6], the target named is T3, Urea transporter 2 (Rattus norvegicus). The experiment in a line: Reversible inhibition of rat UT-A1 expressed in MDCK cells at 0.5 uM incubated for 15 mins followed by compound washing for 15 mins. Format: cell-based. The essentials:
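MDCK cells stably expressing rat UT-A1, AQP1 and YFP sensor incubated with 0.5 µM compound for 15 min, washed with PBS for 15 min, then assayed for UT-A1 urea transport by fluorescence plate reader.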

For data set [7] the target is unchanged. The experiment in a line: Noncompetitive inhibition of rat UT-A1 expressed in MDCK cells assessed as inhibition of urea transport. Type of data set: cell-based.

As to `CCCCc1nnc2c(Oc3ccc(NS(=O)(=O)c4cc(C)ccc4OC)cc3)nc3ccccc3n12`, it took 0.4 µM to reach half-maximal inhibition in data set [1] (IC50).

The compound `CCOc1nnc2c(Oc3ccc(NS(=O)(=O)c4cc(Cl)ccc4OC)cc3)nc3ccccc3n12` came in with an IC50 in data set [1] of 1.2 µM. Against the preceding compound, the IC50 is about 3-fold higher.

`CCCc1nnc2c(Oc3ccc(NS(=O)(=O)c4cc(Cl)ccc4OC)cc3)nc3cc(C)c(C)cc3n12`: the remaining at 0.25 h, 5 µM in data set [2] was determined as 25%. This compound gave an IC50 in data set [1] of 0.4 µM.

With `COc1ccc(Cl)c(S(=O)(=O)Nc2cccc(Oc3nc4ccccc4n4cnnc34)c2)c1`, the IC50 in data set [1] is above 20 µM.

As for `COc1ccc(Cl)cc1S(=O)(=O)Nc1ccc(Oc2nc3ccccc3n3c(C)nnc23)cc1`, the IC50 in data set [1] was above 20 µM.

`COc1ccc(C)cc1S(=O)(=O)Nc1ccc(Oc2nc3ccccc3n3c(C(C)C)nnc23)cc1` gave an IC50 in data set [1] of 0.5 µM.

Regarding `COc1ccc(Cl)cc1S(=O)(=O)Nc1ccc(Oc2nc3cc(Cl)c(Cl)cc3n3cnnc23)cc1`, the IC50 in data set [1] is above 20 µM.

Regarding `COc1ccc(Cl)cc1S(=O)(=O)Nc1ccc(Oc2nc3cc(C)c(C)cc3n3cnnc23)cc1`, the IC50 in data set [1] was determined as 2.7 µM.

In data set [1], `Cc1ccc(C)c(S(=O)(=O)Nc2ccc(Oc3nc4ccccc4n4c(C)nnc34)cc2)c1` came in with an IC50 above 20 µM.

As to `CCc1nnc2c(Oc3ccc(NS(=O)(=O)c4cc(Cl)ccc4OC)cc3)nc3ccccc3n12`, inhibition in data set [1] was half-maximal at 0.5 µM (IC50).

In the case of `COc1ccc(C)cc1S(=O)(=O)Nc1ccc(Oc2nc3cc(F)c(F)cc3n3cnnc23)cc1`, half-maximal inhibition in data set [1] (IC50) required 1.5 µM.

Compound `Cc1ccc(C)c(S(=O)(=O)Nc2ccc(Oc3nc4ccccc4n4c(C(C)C)nnc34)cc2)c1` had an IC50 in data set [1] of 0.6 µM.

For `COc1ccc(Cl)cc1S(=O)(=O)Nc1ccc(Oc2nc3ccccc3n3cnnc23)cc1`, the IC50 in data set [3] came to 4 µM; in data set [1] it was 0.8 µM. For the same compound, the Activity result in data set [4] is reported as “Non-Toxic”.

With `O=S(=O)(Nc1ccc(Oc2nc3ccccc3n3cnnc23)cc1)c1ccccc1OC(F)(F)F`, half-maximal inhibition in data set [1] (IC50) was put at 20 µM. That is a double-digit micromolar value.

On to `COc1ccc(-c2cccc(-c3ccn(Cc4csc(C)n4)n3)c2)nn1`, for which the IC50 in data set [3] stood at 31 µM; in data set [1] it was 1.5 µM.

In the case of `COc1ccc(Cl)cc1S(=O)(=O)Nc1cccc(O)c1`, the values for the IC50 in data set [3] and in data set [1] were 14 µM and 6 µM, respectively.

Turning to `CCc1nnc2c(Oc3ccc(NS(=O)(=O)c4cc(Cl)ccc4OC)cc3)nc3cc(C)c(C)cc3n12`, in data set [1], it took 1.4 µM to reach half-maximal inhibition (IC50).

Take `CCCCc1nnc2c(Oc3ccc(NS(=O)(=O)c4cc(Cl)ccc4OC)cc3)nc3ccccc3n12`: in data set [1], the IC50 is 0.2 µM.

As for `CC(=O)Nc1ccc(-c2noc(C3CCCN(C(=O)c4ccccc4F)C3)n2)cc1` (stereo not drawn), the IC50 in data set [3] is above 50 µM; in data set [1] it was 3 µM.

As to `CCCc1nnc2c(Oc3ccc(NS(=O)(=O)c4cc(Cl)ccc4OC)cc3)nc3ccccc3n12`, the IC50 in data set [3] stood at 2 µM; in data set [1] it was 0.15 µM. Further, in data set [4], the Activity entry is listed as “Non-Toxic”. The remaining at 0.25 h, 5 µM in data set [2] was found to be 40%. For the same compound, the inhibition result in data set [5], in data set [6] and in data set [7] was “Active” throughout.

In data set [1], `COc1ccc(Cl)cc1S(=O)(=O)Nc1cccc(Oc2nc3ccccc3n3cnnc23)c1` registered an IC50 above 20 µM.

In the case of `Cc1ccc(C)c(S(=O)(=O)Nc2ccc(Oc3nc4ccccc4n4cnnc34)cc2)c1`, in data set [1], the IC50 was found to be 1.5 µM.

With `CCCc1nnc2c(Oc3ccc(NS(=O)(=O)c4cc(C)ccc4OC)cc3)nc3ccccc3n12`, 0.4 µM corresponded to half-maximal inhibition in data set [1] (IC50).

Regarding `O=C(Nc1ccon1)c1cc(-c2ccccc2)nc2ccccc12`, the IC50 in data set [3] is above 100 µM; in data set [1], 2 µM.

Consider `COC(=O)c1sc2nc3c(cc2c1N)CN(Cc1ccccc1)CC3`, for which the IC50 in data set [3] and in data set [1] was 3 µM each time.

In data set [1], `O=S(=O)(Nc1ccc(Oc2nc3ccccc3n3cnnc23)cc1)c1ccccc1Cl` displayed an IC50 of 5 µM.

In turn, `COc1ccc(Cl)cc1S(=O)(=O)Nc1ccc(Oc2nc3cc(F)c(F)cc3n3cnnc23)cc1` registered an IC50 in data set [1] of 1.2 µM.

`CCc1nnc2c(Oc3ccc(NS(=O)(=O)c4cc(C)ccc4C)cc3)nc3ccccc3n12` registered an IC50 in data set [1] of 0.75 µM.

In data set [1], `COc1ccc(Cl)cc1S(=O)(=O)Nc1ccc(Oc2nc3cc(C)c(C)cc3n3c(C(C)C)nnc23)cc1` came in with an IC50 of 1.2 µM. Compared with the last compound, the IC50 is about 1.6-fold higher.

For `COc1ccc(Cl)c(S(=O)(=O)Nc2ccc(Nc3nc4ccccc4n4cnnc34)cc2)c1`, the IC50 in data set [1] is above 20 µM.

The compound `COc1ccc(Cl)c(S(=O)(=O)Nc2cccc(Nc3nc4ccccc4n4cnnc34)c2)c1` registered an IC50 in data set [1] above 20 µM.

`COc1ccc(C)cc1S(=O)(=O)Nc1ccc(Oc2nc3ccccc3n3cnnc23)cc1`: the IC50 in data set [1] came out at 1.1 µM.

On to `COc1ccc(Cl)cc1S(=O)(=O)Nc1ccc(Nc2nc3ccccc3n3cnnc23)cc1`, for which, in data set [1], the IC50 is above 20 µM.

In data set [1], `CCc1nnc2c(Oc3ccc(NS(=O)(=O)c4cc(C)ccc4OC)cc3)nc3ccccc3n12` gave an IC50 of 0.7 µM.

As for `COc1ccc(C)cc1S(=O)(=O)Nc1ccc(Oc2nc3ccccc3n3c(C)nnc23)cc1`, the IC50 in data set [1] was above 20 µM.

For the compound `COc1ccc(Cl)c(S(=O)(=O)Nc2ccc(Oc3nc4ccccc4n4cnnc34)cc2)c1`, the IC50 in data set [1] was above 20 µM.

Compound `Cc1ccccc1S(=O)(=O)Nc1ccc(Oc2nc3ccccc3n3cnnc23)cc1` returned an IC50 in data set [1] of 8 µM.

Compound `CCCc1nnc2c(Oc3ccc(NS(=O)(=O)c4cc(C)ccc4C)cc3)nc3ccccc3n12` showed an IC50 in data set [1] of 0.5 µM. Against the preceding compound, the IC50 is about 16-fold lower.

On to `COc1ccc(Cl)cc1S(=O)(=O)Nc1ccc2nc(SC)sc2c1`, for which the IC50 in data set [3] is 10 µM; in data set [1] it was 5 µM.

For the compound `CCCCc1nnc2c(Oc3ccc(NS(=O)(=O)c4cc(C)ccc4C)cc3)nc3ccccc3n12`, the IC50 in data set [1] turned out to be 0.8 µM.

Turning to `O=S(=O)(Nc1ccc(Oc2nc3ccccc3n3cnnc23)cc1)c1cccc(Cl)c1`, in data set [1], the IC50 was above 20 µM.

Regarding `CCOc1nnc2c(Oc3ccc(NS(=O)(=O)c4cc(C)ccc4OC)cc3)nc3ccccc3n12`, half-maximal inhibition in data set [1] (IC50) required 1.5 µM.

Turning to `COc1ccc(Cl)cc1S(=O)(=O)Nc1ccc(Oc2nc3ccccc3n3c(C(C)C)nnc23)cc1`, in data set [1], the IC50 turned out to be 0.3 µM. This IC50 is about 5-fold lower than that of the compound before.

The term IC50 denotes the concentration needed to halve the response being measured. Low readings indicate greater potency in that assay, high ones weaker potency in that assay.

(Values after ChEMBL document CHEMBL4834390, “Nanomolar-Potency 1,2,4-Triazoloquinoxaline Inhibitors of the Kidney Urea Transporter UT-A1” (J Med Chem, 2018).)
